One series is described as follows: Hygroscopicity test. It is filed as physicochemical. To be noted: 25 °C/80% RH for 24 h. The essentials: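 Co-amorphous samples were held at 25 °C/80% RH for 24 h, and percentage weight gain was calculated, n = 3. Pharmacopeial criteria were applied: a gain above 2% but below 15% counts as hygroscopic.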
The next series in a line: Stability experiments. It is filed as physicochemical. Particulars: 75% RH for 5 and 10 days.
Series [1] concerns GLUT4 expression in H9c2 cells. Briefly: GLUT4 immunofluorescence. In kind it is cell-based. Particulars: 2 h pre-treatment before HGHI incubation. The essentials: (§1)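 Before the high-glucose/high-insulin step (30 mM glucose, 5 μM insulin, 30 h), cells were pre-treated for 2 h with the PI3K inhibitor LY294002 or the AMPK inhibitor dorsomorphin. They then received test compounds at varying concentrations for 24 h. GLUT4 was immunostained with a rabbit polyclonal primary and a fluorescein-conjugated secondary, with DAPI for nuclei. Cells were imaged by confocal microscopy and GLUT4 signal was quantified.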

The test system of series [2] is GLUT4 expression in HepG2 cells. Kind of series: GLUT4 immunofluorescence. It is filed as cell-based. To be noted: 2 h pre-treatment before HGHI incubation. The essentials: as §1
The test system of a further series is H9c2 cells. Briefly: Cytotoxicity, MTT assay under HGHI conditions. To be noted: 24 h. It is filed as cell-based. The essentials: (§2)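 Cell lines were kept in DMEM (25 mM glucose, 10% FBS, 1% penicillin/streptomycin) at 37 °C and 5% CO2. Insulin resistance was induced with 30 mM glucose plus 5 μM insulin for 30 h. Cells were then exposed for 24 h under these conditions to a range of concentrations of the single components, a physical mixture or the co-amorphous system. Viability was read by MTT, n = 3, mean ± SD.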

In another series the test system is HepG2 cells. Kind of series: Cytotoxicity, MTT assay under HGHI conditions. To be noted: 24 h. In kind it is cell-based. The essentials: as §2
(In general: Tetrazolium assays rely on reduction of a dye to a coloured formazan, in cell work by metabolically active cells.)

Where a name gives a salt, the structure may show the parent alone.

`CCOc1ccc(Cc2cc([C@@H]3O[C@H](CO)[C@@H](O)[C@H](O)[C@H]3O)ccc2Cl)cc1` [DAP, Dapagliflozin]: in the series “Hygroscopicity test”, the “Percentage of weight gain (hygroscopicity)” value was 5.36%. The “Phase stability under high humidity (XRD)” value in the series “Stability experiments” is given as “remained amorphous”.
As to `O=c1cc(N2CCOCC2)oc2c(-c3ccccc3)cccc12` [LY294002], the “Effect of inhibitor on GLUT4 fluorescence induced by COA-I” value in series [1] and in series [2] was “attenuated” throughout.
With `CCc1ccc(CCOc2ccc(CC3SC(=O)NC3=O)cc2)nc1` (stereo not drawn) [PIO, Pioglitazone], in the series “Hygroscopicity test”, the “Percentage of weight gain (hygroscopicity)” value is listed as 0.86%. Besides, the Concentrations showing cytotoxicity entry with H9c2 cells and with HepG2 cells was “higher than 10 μM” each time.
`c1cc(-c2cnn3cc(-c4ccc(OCCN5CCCCC5)cc4)cnc23)ccn1` [compound C, dorsomorphin (compound C) dihydrochloride]: the “Effect of inhibitor on GLUT4 fluorescence induced by COA-I” value in series [1] and in series [2] was “attenuated” throughout.

These data come from publication PMC12765261 (Journal of Pharmaceutical Analysis, 2025).
